Assay [1] concerns Rattus norvegicus. In words: Analgesic activity in ip dosed Charles River rat by tail flick test. Format: functional. Put shortly: (§1)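 Dosed intraperitoneally as aqueous solutions or Tween-80 suspensions to groups of six or ten rats. Doses expressed as mg base/kg. Read-out recorded as the number of rats showing analgesia over the number tested at each dose.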
The test system of assay [2] is Rattus norvegicus. In words: Analgesic activity in Charles River rat at 50 mg/kg, ip by tail flick test. Format: functional, organism-based. Set-up: dose 50 mg/kg. Put shortly: as §1
(In general: In hot-plate and tail-flick tests a longer latency is read as antinociception.)

For assay [3], the species on record is Rattus norvegicus. The assay can be described thus: Analgesic activity in Charles River rat by tail flick test relative to morphine. Format: functional. An outline of the steps:
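Rats (groups of six or ten) dosed ip in aqueous solution or Tween-80 suspension, with doses as mg base/kg. Potency expressed relative to morphine, which was taken as unity. Some estimates were based on two doses.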

In assay [4] the test system is Rattus norvegicus. In words: Analgesic activity in po dosed Charles River rat by tail flick test. Format: functional. Put shortly:
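Oral dosing of rats, with doses calculated as mg base/kg. Read-out recorded as the number of rats showing analgesia over the number tested.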

The subject of assay [5] is Rattus norvegicus. In words: Analgesic activity in Charles River rat at 25 mg/kg, ip by tail flick test. Format: functional, organism-based. Set-up: dose 25 mg/kg. An outline of the steps: as §1

Data on 19 molecules can be found in ChEMBL document CHEMBL3272234, “Analgesic agents. 3. New bridged aminotetralins” (1976).

For orientation: ED50 means the midpoint of the dose-response relation. The low end stands for an effect at a small dose, the high end for a need for a large dose.

Calls of active or inactive are those of the source. The rule behind the calls is not given here.

For the molecule `CC[C@@]12CC=CCC(Cc3ccc(OC)cc31)[C@@H]2NC.I`, the ED50 in the assay with Rattus norvegicus [1] came out at 25 mg/kg.

In turn, `COc1ccc2c(c1)[C@@]1(C)CC=CCC(C2)[C@@H]1N(C)C.Cl` yielded an ED50 in the assay on Rattus norvegicus [1] of 50 mg/kg. In the assay with Rattus norvegicus [2], the result was inactive.

With `Br.C[C@@]12Cc3ccccc3CCC(Cc3ccc(O)cc31)C2N` (some centres undefined), in the assay with Rattus norvegicus [1], the ED50 was 25 mg/kg.

The molecule `Br.C[C@@]12CCCCC(Cc3ccc(O)cc31)[C@@H]2N` had an ED50 with Rattus norvegicus [1] of 7.4 mg/kg. Moreover, the Ratio in the assay listed under Rattus norvegicus [3] came to 0.6.

As for `COc1ccc2c(c1)[C@@]1(C)CCCCCC(C2)[C@@H]1N.Cl`, the ED50 in the assay on Rattus norvegicus [1] worked out at 10 mg/kg. Also, the Ratio in the assay listed under Rattus norvegicus [3] worked out at 0.44.

Take `CC[C@@]12CC=CCC(Cc3ccc(O)cc31)[C@@H]2N`: the ED50 in the assay with Rattus norvegicus [4] was 6.25 mg/kg; in the assay with Rattus norvegicus [1] it was 1.75 mg/kg. In the assay filed under Rattus norvegicus [3], the Ratio was determined as 2.53.

In the case of `CN1CC[C@]23c4c5ccc(O)c4O[C@H]2[C@@H](O)C=C[C@H]3[C@H]1C5` [MORPHINE], the Ratio in the assay listed under Rattus norvegicus [3] came out at 1.

`CC[C@@]12CC=CCC(Cc3ccc(OC)cc31)[C@@H]2N(C)C.Cl`: the ED50 in the assay with Rattus norvegicus [1] was determined as 50 mg/kg. In addition, the outcome with Rattus norvegicus [2] was inactive.

In the assay with Rattus norvegicus [1], `COc1ccc2c(c1)[C@@]1(C)Cc3ccccc3CCC(C2)C1N.O=C(O)/C=C/C(=O)O` (some centres undefined) displayed an ED50 of 25 mg/kg. The outcome in the assay with Rattus norvegicus [5] was inactive.

For the molecule `Br.C[C@@]12Cc3ccccc3CC(Cc3ccc(O)cc31)C2N` (some centres undefined), it took a dose of 12.5 mg/kg to reach the 50% effect level in the assay on Rattus norvegicus [1] (ED50). Moreover, the Ratio in the assay listed under Rattus norvegicus [3] is 0.35.

Regarding `COc1ccc2c(c1)[C@@]1(C)CCCCCC(C2)[C@@H]1[N+](C)(C)[O-].Cl`, the ED50 in the assay on Rattus norvegicus [4] was determined as 16.5 mg/kg; in the assay on Rattus norvegicus [1], 10 mg/kg. Moreover, the Ratio in the assay filed under Rattus norvegicus [3] is recorded as 0.44.

`C[C@@]12CCCCC(Cc3ccc(OC(=O)C4CC4)cc31)[C@@H]2N.Cl`: the results for the ED50 in the assay with Rattus norvegicus [4] and in the assay on Rattus norvegicus [1] were 16.5 mg/kg and 5.5 mg/kg, respectively. Also, the Ratio in the assay filed under Rattus norvegicus [3] is listed as 0.81.

Molecule `CC[C@@]12Cc3ccccc3CC(Cc3ccc(OC)cc31)C2N.Cl` (some centres undefined) yielded an ED50 with Rattus norvegicus [1] of 50 mg/kg.

With `CCC(=O)O[C@](Cc1ccccc1)(c1ccccc1)[C@H](C)CN(C)C` [PROPOXYPHENE], the ED50 in the assay on Rattus norvegicus [1] amounted to 10.4 mg/kg.

`C[C@@]12CC=CCC(Cc3ccc(O)cc31)[C@@H]2N.Cl` gave an ED50 in the assay with Rattus norvegicus [1] of 6.25 mg/kg. For the same molecule, the Ratio in the assay filed under Rattus norvegicus [3] came out at 1.26.

Turning to `CC[C@@]12CC=CCC(Cc3ccc(OC)cc31)[C@@H]2N.Cl`, the ED50 with Rattus norvegicus [4] was found to be 6.25 mg/kg; with Rattus norvegicus [1], 4.2 mg/kg. In addition, the Ratio in the assay filed under Rattus norvegicus [3] is recorded as 1.05.

In the case of `CC(=O)Oc1ccc2c(c1)[C@@]1(C)CCCCC(C2)[C@@H]1N.Cl`, the ED50 in the assay on Rattus norvegicus [4] was 40 mg/kg; in the assay on Rattus norvegicus [1] it was 10 mg/kg. In addition, the Ratio in the assay listed under Rattus norvegicus [3] is on record as 0.44.

For `COc1ccc2c(c1)[C@@]1(C)CC=CCC(C2)[C@@H]1N.Cl`, the ED50 with Rattus norvegicus [4] is 6.25 mg/kg; with Rattus norvegicus [1], 16.5 mg/kg. Also, the Ratio in the assay filed under Rattus norvegicus [3] is 0.27.

In the assay on Rattus norvegicus [1], `COc1ccc2c(c1)[C@@]1(C)Cc3ccccc3CC(C2)C1N.Cl` (some centres undefined) returned an ED50 of 14.5 mg/kg. Also, the Ratio in the assay filed under Rattus norvegicus [3] was 0.31.
